Our source for the Ki, Activity and IC50 values is ChEMBL document CHEMBL3124879, “Synthesis and evaluation of 2-(1H-indol-3-yl)-4-phenylquinolines as inhibitors of cholesterol esterase” (Bioorg Med Chem Lett, 2014).

A value given as a limit tells only on which side of the number the result lay.

Usually Ki stands for a dissociation constant, usually derived from enzyme kinetics or from competition with a known ligand. Higher therefore signals weaker binding. Usually IC50 stands for the point on the concentration scale where inhibition reaches its midpoint.

Experiment [1] in a line: Uncompetitive inhibition of porcine cholesterol esterase using para-nitrophenyl butyrate as substrate by Lineweaver-Burk plot analysis. Also on record: species or system Sus scrofa.
Experiment [2] in a line: Competitive inhibition of porcine cholesterol esterase using para-nitrophenyl butyrate as substrate by Lineweaver-Burk plot analysis. Also on record: species or system Sus scrofa.
In experiment [3] the target is Procathepsin L (Homo sapiens) (UniProt P07711). Kind of experiment: Inhibition of human cathepsin L using Z-Phe-ArgpNA as substrate assessed as residual activity at 50 uM by spectrophotometric analysis relative to control. The method in brief:
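Residual human cathepsin L activity is determined in duplicate with the inhibitor at a single concentration (50). Activity is expressed relative to an uninhibited control.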

For experiment [4], the species on record is Bos taurus. The experiment in a line: Inhibition of bovine trypsin Suc-Ala-Ala-Pro-Arg-para-nitroanilide as substrate assessed as residual activity at 10 uM after 10 mins relative to control. The method in brief: (§1)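 Residual enzyme activity is determined in duplicate experiments in the presence of the inhibitor at a single concentration (10). Activity is expressed relative to an uninhibited control.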

The nature of experiment [5]: Inhibition of bovine chymotrypsin. Also on record: species or system Bos taurus.
The next experiment deals with T1, Neutrophil elastase (Homo sapiens, UniProt P08246).
T1 sequence (P08246 whole entry): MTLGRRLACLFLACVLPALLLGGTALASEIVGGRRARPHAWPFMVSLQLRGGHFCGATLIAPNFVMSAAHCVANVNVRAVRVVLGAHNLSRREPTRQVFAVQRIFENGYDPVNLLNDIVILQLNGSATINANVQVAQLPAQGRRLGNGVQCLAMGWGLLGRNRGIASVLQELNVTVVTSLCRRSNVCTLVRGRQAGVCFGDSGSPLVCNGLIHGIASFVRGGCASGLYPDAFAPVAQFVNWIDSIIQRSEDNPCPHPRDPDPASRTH
Kind of experiment: Inhibition of human leukocyte elastase.

Experiment [6] deals with T2, Prothrombin (Homo sapiens, UniProt P00734). The experiment in a line: Inhibition of human thrombin using H-D-Phe-L-Pip-Arg-para-nitroanilide as substrate after 5 mins.
Another experiment deals with Acetylcholinesterase (Electrophorus electricus, UniProt O42275). Kind of experiment: Inhibition of electric eel AChE.
Sequence of Acetylcholinesterase (O42275 whole entry): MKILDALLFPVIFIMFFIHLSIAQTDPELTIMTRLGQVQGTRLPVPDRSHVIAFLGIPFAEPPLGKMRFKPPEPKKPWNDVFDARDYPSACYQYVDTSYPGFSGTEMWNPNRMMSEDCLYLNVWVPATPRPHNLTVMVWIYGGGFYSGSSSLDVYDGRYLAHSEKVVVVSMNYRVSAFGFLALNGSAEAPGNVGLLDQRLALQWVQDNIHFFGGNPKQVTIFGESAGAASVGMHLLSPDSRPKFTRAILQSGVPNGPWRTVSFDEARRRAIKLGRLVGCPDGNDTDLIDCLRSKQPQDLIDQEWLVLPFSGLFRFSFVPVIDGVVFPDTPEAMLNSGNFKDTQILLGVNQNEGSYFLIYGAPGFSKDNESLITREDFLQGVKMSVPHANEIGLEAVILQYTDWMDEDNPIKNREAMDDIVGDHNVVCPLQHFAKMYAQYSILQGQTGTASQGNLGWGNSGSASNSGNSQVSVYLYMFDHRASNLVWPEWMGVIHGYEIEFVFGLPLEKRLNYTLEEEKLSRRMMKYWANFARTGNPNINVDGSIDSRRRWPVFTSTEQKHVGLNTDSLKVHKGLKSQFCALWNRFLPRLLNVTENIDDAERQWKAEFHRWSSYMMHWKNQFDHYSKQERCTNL
Experiment [7] is described as follows: Inhibition of porcine cholesterol esterase using para-nitrophenyl butyrate as substrate preincubated for 5 mins by spectrophotometric analysis. Also on record: species or system Sus scrofa. The method in brief: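 CEase assay on the porcine enzyme with para-nitrophenyl butyrate in 100 mM sodium phosphate and 100 mM NaCl, at 25 °C, read at 405 nm. Final: 6 mM sodium taurocholate, 3% acetonitrile, 3% DMSO, 10 ng/mL CEase. 5 min preincubation before enzyme start. Duplicates at five inhibitor concentrations; IC50 fitted by non-linear regression to v = v0/(1+[I]/IC50).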

Experiment [8] is filed under the species Bos taurus. Kind of experiment: Inhibition of bovine chymotrypsin assessed as residual activity at 5 uM relative to control. The method in brief:
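Residual chymotrypsin activity is measured with the inhibitor present at a single concentration (5). Assays are run in duplicate, and activity is expressed relative to an uninhibited control.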

Experiment [9] has as its target T2, Prothrombin. Kind of experiment: Inhibition of human thrombin using H-D-Phe-L-Pip-Arg-para-nitroanilide as substrate assessed as residual activity at 10 uM after 5 mins relative to control. The method in brief: as §1
Experiment [10] deals with Acetylcholinesterase (Electrophorus electricus) (UniProt O42275). Kind of experiment: Inhibition of electric eel AChE assessed as residual activity at 10 uM relative to control. The method in brief: as §1
Sequence of Acetylcholinesterase (Electrophorus electricus) (O42275 24-633 limits assumed): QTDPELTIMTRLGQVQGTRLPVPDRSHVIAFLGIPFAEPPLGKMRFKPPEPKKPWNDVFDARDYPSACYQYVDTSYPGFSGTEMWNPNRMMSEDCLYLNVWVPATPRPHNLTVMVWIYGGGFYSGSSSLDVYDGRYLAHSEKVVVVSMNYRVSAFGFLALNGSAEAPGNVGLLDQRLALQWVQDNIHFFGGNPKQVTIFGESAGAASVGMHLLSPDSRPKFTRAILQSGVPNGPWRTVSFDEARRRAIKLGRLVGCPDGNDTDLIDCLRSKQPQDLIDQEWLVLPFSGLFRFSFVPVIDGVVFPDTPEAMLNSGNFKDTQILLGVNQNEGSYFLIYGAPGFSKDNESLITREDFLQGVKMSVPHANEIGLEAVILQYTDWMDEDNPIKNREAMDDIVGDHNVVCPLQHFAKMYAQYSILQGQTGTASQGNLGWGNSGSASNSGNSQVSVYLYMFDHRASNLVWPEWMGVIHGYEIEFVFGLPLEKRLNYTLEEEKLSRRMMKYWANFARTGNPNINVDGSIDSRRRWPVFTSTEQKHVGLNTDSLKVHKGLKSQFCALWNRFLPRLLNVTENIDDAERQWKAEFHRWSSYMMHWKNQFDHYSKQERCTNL
Experiment [11] is described as follows: Inhibition of bovine trypsin Suc-Ala-Ala-Pro-Arg-para-nitroanilide as substrate after 10 mins. Also on record: species or system Bos taurus.
The target in experiment [12] is T3, Neutrophil elastase (Homo sapiens) (UniProt P08246).
T3 sequence (whole entry): T1 sequence (P08246 whole entry)
Kind of experiment: Inhibition of human leukocyte elastase assessed as residual activity at 10 uM relative to control. The method in brief: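 Residual enzyme activity measured in duplicate at one inhibitor concentration; more than 90% residual activity scored as no inhibition.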

The species entered for another experiment is Sus scrofa. The experiment in a line: Inhibition of porcine cholesterol esterase using para-nitrophenyl butyrate as substrate assessed as residual activity at 25 uM preincubated for 5 mins by spectrophotometric analysis relative to control. The method in brief: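 Porcine CEase read spectrophotometrically at 405 nm, 25 °C, with para-nitrophenyl butyrate. Buffer: 100 mM sodium phosphate, 100 mM NaCl. Final concentrations: 6 mM sodium taurocholate, 3% acetonitrile, 3% DMSO, 10 ng/mL enzyme. Inhibitor and substrate mixed and held 5 min, then enzyme added to start. Residual activity taken from duplicates at one inhibitor concentration.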

Sequence of Procathepsin L (Homo sapiens) (P07711 114-333 limits assumed): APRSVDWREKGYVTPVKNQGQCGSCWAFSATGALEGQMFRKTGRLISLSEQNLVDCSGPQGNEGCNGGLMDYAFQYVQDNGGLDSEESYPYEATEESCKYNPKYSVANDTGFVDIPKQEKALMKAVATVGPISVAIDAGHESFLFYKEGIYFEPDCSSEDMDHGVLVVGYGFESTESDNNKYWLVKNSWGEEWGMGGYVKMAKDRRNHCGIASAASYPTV

For `O=[N+]([O-])c1ccc2nc(-c3c[nH]c4ccccc34)cc(-c3ccccc3)c2c1`, the Ki came out at 7 µM in experiment [1] and 0.66 µM in experiment [2]. Moreover, the Activity (in [3]; in the experiment filed under Bos taurus [4]) was above 90% in each case. The IC50 in experiment [5] is at least 30 µM; on Neutrophil elastase, 0.63 µM; on Prothrombin [6] it was at least 30 µM; against Acetylcholinesterase, 22.9 µM; in [7], 1.98 µM.
With `Clc1ccc2nc(-c3cccc(Br)c3)cc(-c3ccccc3)c2c1`, the Activity (in [3]; in the experiment listed under Bos taurus [8]; on Prothrombin [9]; in experiment [10]) was above 90% each time. The IC50 was at least 28 µM at Neutrophil elastase, at least 51 µM in [11] and at least 20 µM in experiment [7].
For `Cc1ccc(-c2cc(-c3ccccc3)c3cc(Cl)ccc3n2)cc1`, the Activity (in experiment [3]; in the experiment filed under Bos taurus [8]; at Prothrombin [9]; in experiment [10]) was above 90% each time. Moreover, the IC50 against Neutrophil elastase is at least 28 µM; in experiment [11] it was at least 51 µM; in experiment [7] it was at least 20 µM.
For `Oc1ccc(-c2cc(-c3ccccc3)c3cc(Cl)ccc3n2)cc1`, the Activity (in experiment [3]; in experiment [12]; in the experiment listed under Bos taurus [8]; in experiment [10]) was above 90% throughout. Further, the IC50 is at least 51 µM in experiment [11], at least 30 µM on Prothrombin [6] and at least 20 µM in experiment [7].
Turning to `O=[N+]([O-])c1ccc2nc(-c3ccc(O)cc3)cc(-c3ccccc3)c2c1`, the Activity (in experiment [3]; in the experiment listed under Bos taurus [8]; in the experiment filed under Bos taurus [4]; in [10]) was above 90% each time. The IC50 is 2.91 µM against Neutrophil elastase, at least 30 µM against Prothrombin [6] and at least 20 µM in [7].
Turning to `COc1ccc(-c2cc(-c3ccccc3)c3cc([N+](=O)[O-])ccc3n2)cc1`, the Activity (in experiment [3]; in experiment [12]; in the experiment filed under Bos taurus [8]; in the experiment listed under Bos taurus [4]; in the experiment filed under Sus scrofa) was above 90% throughout. The IC50 was at least 30 µM at Prothrombin [6], at least 37 µM against Acetylcholinesterase and at least 20 µM in experiment [7].
Consider `O=[N+]([O-])c1ccc2nc(-c3cccc(Br)c3)cc(-c3ccccc3)c2c1`, for which the Activity (in experiment [3]; in the experiment filed under Bos taurus [8]; in the experiment listed under Bos taurus [4]; at Prothrombin [9]; in experiment [10]) was above 90% throughout. The results for the IC50 (against Neutrophil elastase; in [7]) were at least 28 µM and at least 20 µM, respectively.
Take `Clc1ccc2nc(-c3ccccc3)cc(-c3ccccc3)c2c1`: the Activity (in experiment [3]; in the experiment filed under Bos taurus [8]; in the experiment listed under Bos taurus [4]; at Prothrombin [9]; in experiment [10]) was above 90% in each case. Moreover, the IC50 is at least 28 µM against Neutrophil elastase and at least 20 µM in experiment [7].
On to `O=[N+]([O-])c1ccc2nc(-c3ccccc3)cc(-c3ccccc3)c2c1`, for which the Activity (in experiment [3]; in experiment [12]; in the experiment listed under Bos taurus [8]; at Prothrombin [9]) was above 90% in each case. The figures for the IC50 (in [11]; at Acetylcholinesterase; in experiment [7]) were at least 51 µM, at least 37 µM and at least 20 µM, respectively.
On to `Cc1ccc(-c2cc(-c3ccccc3)c3cc([N+](=O)[O-])ccc3n2)cc1`, for which the Activity (in experiment [3]; in the experiment filed under Bos taurus [8]; in the experiment filed under Bos taurus [4]; in experiment [10]) was above 90% in each case. In addition, the IC50 was at least 28 µM against Neutrophil elastase, at least 30 µM at Prothrombin [6] and at least 20 µM in experiment [7].
Turning to `Clc1ccc2nc(-c3c[nH]c4ccccc34)cc(-c3ccccc3)c2c1`, the Activity (in [3]; in the experiment listed under Bos taurus [8]; in the experiment listed under Bos taurus [4]) was above 90% throughout. Besides, the IC50 is 4.22 µM at Neutrophil elastase, at least 30 µM against Prothrombin [6], at least 37 µM on Acetylcholinesterase and 1.33 µM in experiment [7].
Take `COc1ccc(-c2cc(-c3ccccc3)c3cc(Cl)ccc3n2)cc1`: the Activity (in [3]; in the experiment listed under Bos taurus [8]; in the experiment filed under Bos taurus [4]; in experiment [10]) was above 90% throughout. The IC50 against Neutrophil elastase is at least 28 µM; on Prothrombin [6], at least 30 µM; in experiment [7], at least 20 µM.
